Test results from ChEMBL document CHEMBL4715736, “Identification of anticancer agents based on the thieno[2,3-b]pyridine and 1H-pyrazole molecular scaffolds” (2016).

Experiments:
Type in all cases: functional
OVCAR-8 = assay: Growth inhibition of human OVCAR-8 cells assessed as cell growth at 100 uM incubated for 48 hrs by sulforhodamine B assay relative to control; details: read-out: Activity
HCC 2998 = assay: Growth inhibition of human HCC 2998 cells assessed as cell growth at 0.1 uM incubated for 48 hrs by sulforhodamine B assay relative to control; details: read-out: Activity
Procedure, shortened: (§1)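 NCI Developmental Therapeutics Program NCI60 panel. Compounds that were active in the 10 µM one-dose screen went on to dose–response testing. Growth at each concentration is expressed relative to untreated control (100%). GI50 (concentration giving 50% of maximal inhibition of proliferation) and TGI (concentration giving total growth inhibition) were derived from the curves.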

NCI-H322M [1] = assay: Growth inhibition of human NCI-H322M cells assessed as cell growth at 1 uM incubated for 48 hrs by sulforhodamine B assay relative to control; details: read-out: Activity
Hs-578T = assay: Growth inhibition of human Hs-578T cells assessed as cell growth at 0.1 uM incubated for 48 hrs by sulforhodamine B assay relative to control; details: read-out: Activity
LOX IMVI = assay: Growth inhibition of human LOX IMVI cells incubated for 48 hrs by sulforhodamine B assay
Procedure, shortened: (§2)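 NCI60 panel at the NCI Developmental Therapeutics Program. Only compounds active in the 10 µM screen went to dose-response testing. GI50, the concentration giving 50% of maximal inhibition of proliferation, and TGI, the concentration giving total growth inhibition, were derived from the dose-response curves.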

SF-268 [2] = assay: Growth inhibition of human SF-268 cells assessed as cell growth at 0.1 uM incubated for 48 hrs by sulforhodamine B assay relative to control; details: read-out: Activity
MDA-MB-468 [3] = assay: Growth inhibition of human MDA-MB-468 cells assessed as cell growth at 0.01 uM incubated for 48 hrs by sulforhodamine B assay relative to control; details: read-out: Activity
HCT-15 = assay: Growth inhibition of human HCT-15 cells assessed as cell growth at 0.1 uM incubated for 48 hrs by sulforhodamine B assay relative to control; details: read-out: Activity
NCI-H322M [4] = assay: Growth inhibition of human NCI-H322M cells assessed as cell growth at 0.01 uM incubated for 48 hrs by sulforhodamine B assay relative to control; details: read-out: Activity
HCT-116 = assay: Growth inhibition of human HCT-116 cells incubated for 48 hrs by sulforhodamine B assay; procedure, shortened: as §2
UACC-62 = assay: Growth inhibition of human UACC-62 cells incubated for 48 hrs by sulforhodamine B assay
Procedure, shortened: (§3)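 NCI DTP 60-line human tumour panel. Dose-response curves were run only for ligands active in the initial 10 µM screen. GI50 (concentration giving 50% of maximal inhibition of proliferation) and TGI (concentration giving total growth inhibition) were derived from these curves.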

MDA-MB-468 [5] = assay: Growth inhibition of human MDA-MB-468 cells assessed as cell growth at 0.1 uM incubated for 48 hrs by sulforhodamine B assay relative to control; details: read-out: Activity
OVCAR-4 [6] = assay: Growth inhibition of human OVCAR-4 cells assessed as cell growth at 100 uM incubated for 48 hrs by sulforhodamine B assay relative to control; details: read-out: Activity
SK-MEL-2 = assay: Growth inhibition of human SK-MEL-2 cells assessed as cell growth at 100 uM incubated for 48 hrs by sulforhodamine B assay relative to control; details: read-out: Activity
A498 = assay: Growth inhibition of human A498 cells assessed as cell growth at 0.1 uM incubated for 48 hrs by sulforhodamine B assay relative to control; details: read-out: Activity; procedure, shortened: as §1
DU-145 [7] = assay: Growth inhibition of human DU-145 cells assessed as cell growth at 0.1 uM incubated for 48 hrs by sulforhodamine B assay relative to control; details: read-out: Activity; procedure, shortened: as §1
SNB-19 [8] = assay: Growth inhibition of human SNB-19 cells incubated for 48 hrs by sulforhodamine B assay; procedure, shortened: as §3
COLO 205 = assay: Growth inhibition of human COLO 205 cells assessed as cell growth at 100 uM incubated for 48 hrs by sulforhodamine B assay relative to control; details: read-out: Activity; procedure, shortened: as §1
BT-549 = assay: Growth inhibition of human BT-549 cells assessed as cell growth at 0.1 uM incubated for 48 hrs by sulforhodamine B assay relative to control; details: read-out: Activity
OVCAR-4 [9] = assay: Growth inhibition of human OVCAR-4 cells assessed as cell growth at 1 uM incubated for 48 hrs by sulforhodamine B assay relative to control; details: read-out: Activity
SNB-19 [10] = assay: Growth inhibition of human SNB-19 cells assessed as cell growth at 0.01 uM incubated for 48 hrs by sulforhodamine B assay relative to control; details: read-out: Activity
MCF7 = assay: Growth inhibition of human MCF7 cells assessed as cell growth at 100 uM incubated for 48 hrs by sulforhodamine B assay relative to control; details: read-out: Activity
SNB-75 = assay: Growth inhibition of human SNB-75 cells assessed as cell growth at 1 uM incubated for 48 hrs by sulforhodamine B assay relative to control; details: read-out: Activity
SF-268 [11] = assay: Growth inhibition of human SF-268 cells assessed as cell growth at 100 uM incubated for 48 hrs by sulforhodamine B assay relative to control; details: read-out: Activity
NCI-H322M [12] = assay: Growth inhibition of human NCI-H322M cells incubated for 48 hrs by sulforhodamine B assay; details: for CC50: read-out: LC50 (the source's name); procedure, shortened: as §2
SF-295 = assay: Growth inhibition of human SF-295 cells assessed as cell growth at 1 uM incubated for 48 hrs by sulforhodamine B assay relative to control; details: read-out: Activity
MOLT-4 [13] = assay: Growth inhibition of human MOLT-4 cells assessed as cell growth at 1 uM incubated for 48 hrs by sulforhodamine B assay relative to control; details: read-out: Activity
NCI-H522 = assay: Growth inhibition of human NCI-H522 cells assessed as cell growth at 1 uM incubated for 48 hrs by sulforhodamine B assay relative to control; details: read-out: Activity
NCI-H23 = assay: Growth inhibition of human NCI-H23 cells assessed as cell growth at 100 uM incubated for 48 hrs by sulforhodamine B assay relative to control; details: read-out: Activity
NCI-H226 = assay: Growth inhibition of human NCI-H226 cells assessed as cell growth at 100 uM incubated for 48 hrs by sulforhodamine B assay relative to control; details: read-out: Activity
DU-145 [14] = assay: Growth inhibition of human DU-145 cells assessed as cell growth at 100 uM incubated for 48 hrs by sulforhodamine B assay relative to control; details: read-out: Activity; procedure, shortened: as §1
MOLT-4 [15] = assay: Growth inhibition of human MOLT-4 cells incubated for 48 hrs by sulforhodamine B assay; details: for CC50: read-out: LC50 (the source's name); procedure, shortened: as §2
U-251 = assay: Growth inhibition of human U-251 cells assessed as cell growth at 0.01 uM incubated for 48 hrs by sulforhodamine B assay relative to control; details: read-out: Activity
RPMI-8226 = assay: Growth inhibition of human RPMI-8226 cells assessed as cell growth at 0.1 uM incubated for 48 hrs by sulforhodamine B assay relative to control; details: read-out: Activity
PC-3 = assay: Growth inhibition of human PC-3 cells incubated for 48 hrs by sulforhodamine B assay; details: for CC50: read-out: LC50 (the source's name); procedure, shortened: as §3

For `Cc1cccc(NC(=O)c2sc3nc4c(cc3c2N)C(=O)CCC4)c1`, the growth at 100 µM (OVCAR-8) was -30%, the growth at 0.1 µM (HCC 2998) was 80% and the growth at 1 µM (NCI-H322M [1]) was 48%. The growth at 0.1 µM (Hs-578T) was 76%, the GI50 (LOX IMVI) was 0.0118 µM and the LC50 (LOX IMVI) was > 100 µM. For the same molecule, the TGI (LOX IMVI) was ≥ 100 µM, the growth at 0.1 µM (SF-268 [2]) was 93% and the growth at 0.01 µM (MDA-MB-468 [3]) was 93%. The growth at 0.1 µM (HCT-15) was 48%, the growth at 0.01 µM (NCI-H322M [4]) was 97% and the GI50 (HCT-116) was 0.28 µM. The LC50 (concentration killing 50% of cells) (HCT-116) was > 100 µM, the TGI (HCT-116) was > 100 µM and the GI50 (UACC-62) was 0.333 µM. The LC50 (UACC-62) was > 100 µM, the TGI (UACC-62) was ≥ 100 µM and the growth at 0.1 µM (MDA-MB-468 [5]) was 45%. The growth at 100 µM (OVCAR-4 [6]) was -56%, the growth at 100 µM (SK-MEL-2) was -74% and the growth at 0.1 µM (A498) was 32%. The growth at 0.1 µM (DU-145 [7]) was 89%, the GI50 (SNB-19 [8]) was 0.403 µM and the LC50 (SNB-19 [8]) was > 100 µM. The TGI (SNB-19 [8]) was > 100 µM, the growth at 100 µM (COLO 205) was -8% and the growth at 0.1 µM (BT-549) was 74%. The growth at 1 µM (OVCAR-4 [9]) was 44%, the growth at 0.01 µM (SNB-19 [10]) was 94% and the growth at 100 µM (MCF7) was -56%. The growth at 1 µM (SNB-75) was 6%, the growth at 100 µM (SF-268 [11]) was -12% and the TGI (NCI-H322M [12]) was > 100 µM. For the same molecule, the CC50 (NCI-H322M [12]) was > 100 µM, the growth at 1 µM (SF-295) was 9% and the growth at 1 µM (MOLT-4 [13]) was 54%. It also gave a growth at 1 µM (NCI-H522) of -35%, a growth at 100 µM (NCI-H23) of 12% and a growth at 100 µM (NCI-H226) of -15%. For the same molecule, the growth at 100 µM (DU-145 [14]) was -34%, the TGI (MOLT-4 [15]) was > 100 µM and the CC50 (MOLT-4 [15]) was > 100 µM. For the same molecule, the growth at 0.01 µM (U-251) was 96%, the growth at 0.1 µM (RPMI-8226) was 94% and the GI50 (PC-3) was 0.393 µM. For the same molecule, the TGI (PC-3) was ≥ 100 µM and the CC50 (PC-3) was > 100 µM.
`Nc1c(C(=O)Nc2ccccc2)sc2nc3c(cc12)CN(Cc1ccccc1)CC3` gave a growth at 100 µM (OVCAR-8) of 18%, a growth at 0.1 µM (HCC 2998) of 97% and a growth at 1 µM (NCI-H322M [1]) of 91%. The growth at 0.1 µM (Hs-578T) was 92%, the GI50 (LOX IMVI) was 10.5 µM and the LC50 (LOX IMVI) was > 100 µM. For the same molecule, the TGI (LOX IMVI) was > 100 µM, the growth at 0.1 µM (SF-268 [2]) was 99% and the growth at 0.01 µM (MDA-MB-468 [3]) was 96%. For the same molecule, the growth at 0.1 µM (HCT-15) was 97%, the growth at 0.01 µM (NCI-H322M [4]) was 93% and the GI50 (HCT-116) was 11 µM. The LC50 (concentration killing 50% of cells) (HCT-116) was > 100 µM, the TGI (HCT-116) was > 100 µM and the GI50 (UACC-62) was 13.9 µM. For the same molecule, the LC50 (UACC-62) was > 100 µM, the TGI (UACC-62) was > 100 µM and the growth at 0.1 µM (MDA-MB-468 [5]) was 98%. For the same molecule, the growth at 100 µM (OVCAR-4 [6]) was -19%, the growth at 100 µM (SK-MEL-2) was 4% and the growth at 0.1 µM (A498) was 82%. For the same molecule, the growth at 0.1 µM (DU-145 [7]) was 107%, the GI50 (SNB-19 [8]) was 18.3 µM and the LC50 (SNB-19 [8]) was > 100 µM. For the same molecule, the TGI (SNB-19 [8]) was > 100 µM, the growth at 100 µM (COLO 205) was 23% and the growth at 0.1 µM (BT-549) was 89%. The growth at 1 µM (OVCAR-4 [9]) was 66%, the growth at 0.01 µM (SNB-19 [10]) was 93% and the growth at 100 µM (MCF7) was 14%. For the same molecule, the growth at 1 µM (SNB-75) was 64%, the growth at 100 µM (SF-268 [11]) was 9% and the GI50 (NCI-H322M [12]) was > 100 µM. The TGI (NCI-H322M [12]) was > 100 µM, the CC50 (NCI-H322M [12]) was > 100 µM and the growth at 1 µM (SF-295) was 90%. The growth at 1 µM (MOLT-4 [13]) was 97%, the growth at 1 µM (NCI-H522) was 91% and the growth at 100 µM (NCI-H23) was 24%. It also gave a growth at 100 µM (NCI-H226) of 19%, a growth at 100 µM (DU-145 [14]) of 16% and a GI50 (MOLT-4 [15]) of 31.3 µM. The TGI (MOLT-4 [15]) was > 100 µM, the CC50 (MOLT-4 [15]) was > 100 µM and the growth at 0.01 µM (U-251) was 98%. The growth at 0.1 µM (RPMI-8226) was 99%, the GI50 (PC-3) was 27.1 µM and the TGI (PC-3) was > 100 µM. For the same molecule, the CC50 (PC-3) was > 100 µM.
